Assay results pooled from the literature.
Target: Dual specificity protein kinase CLK3 (CLK3, Homo sapiens, UniProt P49761)

The remaining binding of `C1=C/COCc2cc(ccc2OCCN2CCCC2)Nc2nccc(n2)-c2cccc(c2)COC/1` is reported as 100% (binding; 0.1 µM).
`C[C@H]1CC[C@H](n2c3cnccc3c3cnc(Nc4ccc5c(n4)CCN(C(=O)CO)C5)nc32)CC1` gave a remaining signal of 100% (cell-free assay; 1 µM).
With `Cc1cc(O)c(-c2ccc([C@@H](C)CN(C)C)cc2)c2c1[nH]c(=O)c1sccc12` the inhibition was -13.2% (enzyme activity; inhibitor; 0.1 µM).
The inhibition of `C=CC(=O)N1CCC[C@@H](n2nc(-c3ccc(Oc4ccccc4)cc3)c3c(N)ncnc32)C1` is reported as 23% (enzyme activity; inhibitor; 1 µM).
`CCCCC(=O)Nc1ccc(-c2ccc3ncn(CCC)c(=O)c3c2)cn1` gave a remaining binding of 78% (binding; competition with immobilised ligand; 0.5 µM).
For `CN1CCN(C(=O)c2ccc(NC(=O)Nc3ccc(N(C)c4ccnc(Nc5ccc(CS(C)(=O)=O)cc5)n4)cc3)cc2)CC1`, the remaining binding was 95% (binding; 1 µM).
The inhibition of `C=CC(=O)N1CCC([C@@H]2CCNc3c(C(N)=O)c(-c4ccc(Oc5ccccc5)cc4)nn32)CC1` is reported as 16% (enzyme activity; inhibitor; 1 µM).
The activity vs control of `CC(C)S(=O)(=O)c1ccc2nccc(Nc3ccc4sc(C5CCCC5)nc4c3)c2c1` is reported as 110% (enzyme activity; inhibitor; 1 µM).
